The data set concerns MS2 coat protein. Nature of the data set: apparent Kd, MS2 coat protein; higher = weaker binding; RNA-MaP array; FMN 200 µM where present. The procedure, abridged:
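The apparent Kd is reported as the median of filtered per-cluster binding-curve fits. To get these curves, designs transcribed by stalled E. coli RNA polymerase on Illumina sequencing-chip clusters were titrated with SNAP-549-labelled MS2 coat protein from 0.7 or 1.5 nM, doubling to 3 µM. Titrations were run without and then with constant ligand in 100 mM Tris-HCl pH 7.5, 80 mM KCl, 4 mM MgCl2, BSA, DTT, yeast tRNA and Tween-20, and green signal was normalised to red-channel RNA signal and control-cluster median Fmax.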

Setting [1] is: designed as: ON switch for flavin mononucleotide, no ligand.
The mark [2] stands for this setting: ligand present: flavin mononucleotide, designed as: ON switch for flavin mononucleotide.
The mark [3] stands for this setting: designed as: OFF switch for flavin mononucleotide, no ligand.
The mark [4] stands for this setting: ligand present: flavin mononucleotide, designed as: OFF switch for flavin mononucleotide.

Take “ACUGACAUGAGGAUCACCCAUGUCUUGAAUAGGUCAAAUUCACAGGAUAUGCGCUAGGACAGGGUGCAGAAGGGUGAUGCAAUG”: the “apparent Kd” value is, setting by setting: under setting [1], 45.4 nM; under setting [2], 12.1 nM.
In the case of “GAUGAGGUAGGAUAUACGAGAAUAUAGGGUAGAUAUAUAACACAUGAGGAUCACCCAUGUAGAAGGACCAGUAG”, the “apparent Kd” value is, setting by setting: under setting [3], 38.4 nM; under setting [4], 89.9 nM.
In the case of “CCUCCUGGUCAGGAUAUCGGACGUUUUAUUCGACGAGAAGGGACCACAUGAGGAUCACCCAUGUGAUGAAGAAC”, the “apparent Kd” value is, setting by setting: under setting [3], 42.4 nM; under setting [4], 182 nM.
In the same order, the values of “UUAGGACAAGCAGGAUAUGUAACAUGAGGAUCACCCAUGUUGAGACUUUGGCACUCCUACAUGCAGCAGAAGGGCUUCAAACCU” are 29.7 nM and 66.4 nM.
In the same order, the values of “CCGGAAAUGGAGGAUAUAGGAGUCGAUAGACACCUAGAAGGUCAUACAUGAGGAUCACCCAUGUGUCCUACCGG” are 17.2 nM and 19.1 nM.
In the same order, the values of “AAUGUACUCGGAGGAUAUCCCACAUGAGGAUCACCCAUGUGGGUCACUGAUUCUCGUAUCGUCCGGGAGAAGGCCGAGAACUGA” are 34.6 nM and 111 nM.
“GGAUUACAUGAGGAUCACCCAUGUGAGGAUAUCGAUGUCCUCAGUCAAGUGCGGGACUCGAGAAGGCACUUGGA”: the “apparent Kd” value was found to be 64.2 nM under setting [3] and 32 nM under setting [4].
On to “UCCACGUGUGCAGGAUAUCCCACGAGCGCAACAUGAGGAUCACCCAUGUACCUGAGUCUCGGAACGGAGAAGGGUACAUGUUAA”, for which the “apparent Kd” value runs as follows: under setting [1], 340 nM; under setting [2], 45.2 nM.
Turning to “AGCUAAAACGAAGGAUAUACAAACAUGAGGAUCACCCAUGUAUACAUGAUUUAUUGUGAUCACAUGUAGAAGGUCGUACUAACA”, the “apparent Kd” value runs as follows: under setting [1], 958 nM; under setting [2], 225 nM.
In the case of “CUCUUGUGAGGAUAUCAGUAGUAAAAAAAUAAAAUUACUACUGAGAAGGCACAUGAGGAUCACCCAUGUGUCUU”, the “apparent Kd” value worked out at 14 nM under setting [3] and 13.1 nM under setting [4].
On to “AAAAAACAUGAGGAUCACCCAUGUCUUCGGACGUGAGGAUAUGUACAGACUUCGGUCUGUACAGAAGGCACGUAAA”, for which the “apparent Kd” value turned out to be 51 nM under setting [1] and 23 nM under setting [2].
For the sequence “ACGCUUUGGGAGAAGGUACGUUAAUUUUUUUCCACAUGAGGAUCACCCAUGUAAGGAUAUCCCGGCGUUAAAUAGGCUACAGCA”, the “apparent Kd” value is, setting by setting: under setting [3], 7.2 nM; under setting [4], 8.14 nM.
As for “CGUAGGAUCCAGAAGGCAUGAAACAUGAGGAUCACCCAUGUCAAAGACAUGAGGAUAUGGAUCCUACGAAAAGUGCGAAAGCAC”, the “apparent Kd” value is, setting by setting: under setting [1], 4.1 nM; under setting [2], 3.15 nM.
With “GUAAUACAUGAGGAUCACCCAUGUAAGGAUAUGCUAGCGGUCGGCUGACUGACUGCUAGCAGAAGGUACAUGAU”, the “apparent Kd” value runs as follows: under setting [3], 85.1 nM; under setting [4], 128 nM.
Consider “UCACAGUGUCGUUAUCCGUAGCGAACAUGAGGAUCACCCAUGUAGGAUAUGUUAUUAAACUAAUAACAGAAGGACGUUGGUCUC”, for which the “apparent Kd” value is, setting by setting: under setting [3], 83.2 nM; under setting [4], 530 nM.
“AAUCUUUUUAUGGGAUUAGAAUAUGAGGAUAUCAUUUGUUUAUACAUGAGGAUCACCCAUGUUUCUGAGAAGGCAUAUAUAAUA”: the “apparent Kd” value reads like this: under setting [1], 44.6 nM; under setting [2], 10.2 nM.
As for “GGGUGAUGUAGAGGAUAUCCAGGACGAUACAGAGGAGAAGGCUACAUGAGGAUCACCCAUGUCACCGGGAUAAAGCUGUAGAGU”, the “apparent Kd” value came out at 39.8 nM under setting [3] and 109 nM under setting [4].
In the same order, the values of “AUUAUGACCGAGUUAUACUUCUAAACAUGAGGAUCACCCAUGUAGGAUAUCAGCACGAUAAGUGCUGAGAAGGACAUCUCGGUC” are 13.7 nM and 14.6 nM.
Regarding “AUAUAGUCAGGAUAUCGAAAUAUAUAUUAAUAUAUAUAAUACGAGAAGGGACAUGAGGAUCACCCAUGUAGUAA”, the “apparent Kd” value runs as follows: under setting [3], 25.7 nM; under setting [4], 31.1 nM.
Consider “AACGCGUCAGGAUAUAGCGAAACUUAGGUAGUACAACCAUACUAGAAGGGACAUGAGGAUCACCCAUGUGGGUA”, for which the “apparent Kd” value turned out to be 209 nM under setting [3] and 104 nM under setting [4].
In the same order, the values of “CCGGAAAUAGAGGAUAUCGUACUGGAUACAGUACGAGAAGGCUAUACAUGAGGAUCACCCAUGUGUCCUACCGG” are 16.9 nM and 36 nM.
“CGGCGCUGUCGAGAGGAUAUGCGGUGAUGGACAUGAGGAUCACCCAUGUUAGCGAUAGCAUCACGGUAGAAGGCUCCACAGCCGU”: the “apparent Kd” value came out at 31.8 nM under setting [1] and 13 nM under setting [2].
In the same order, the values of “GACAUGAGGAUCACCCAUGUCCCUCCAGAAGGCUGGCGCGCGAAACCUAAAUCAGUUCCGGGCACAGAGGAUAUGGGCGGUUGG” are 164 nM and 34.3 nM.
Turning to “GGAUAGGACACAGGAUAUACGUGCUAGAGAUACUAGCAAAAUUUCCUCACAUGAGGAUCACCCAUGUAGAAGGCUGUCCUAUCG”, the “apparent Kd” value turned out to be 6.15 nM under setting [3] and 5.95 nM under setting [4].
In the same order, the values of “GUUACACAUGAGGAUCACCCAUGUAAGGAUAUGCUGCGGUCGCGCUGACGUGACUGCAGCAGAAGGUACACAUG” are 105 nM and 133 nM.
In the same order, the values of “UUAUUUUUACAGAAGGUUUAAUAAUAUGUAUGAGAAGGAUAUGUAACAUGAGGAUCACCCAUGUUUUAUUUAUAUGAGGUUCGU” are 15.3 nM and 12.5 nM.
Take “GCAUGCGUUCGAGGAUAUCGGUGAGCAACGGAACGAGAAGGCGAUCGAAUGUCACAUAUUAUGUACAUGAGGAUCACCCAUGUA”: the “apparent Kd” value is 104 nM under setting [1] and 43.4 nM under setting [2].
Consider “CGCUCAAGAGAGAAGGAUUGAAUCAGAAGGCGUUACAUGAGGAUCACCCAUGUAUAGUAGUGUAACGAGGAUAUGAAAUGAGCG”, for which the “apparent Kd” value by setting is: under setting [3], 133 nM; under setting [4], 437 nM.
For the sequence “CGUAGUCCGUAGAAGGGUGACAUGAGGAUCACCCAUGUGCGAGCCGAGGGAGUCAGCGGCUCGCCACAGGAUAUACGGAGCACG”, the “apparent Kd” value runs as follows: under setting [1], 44.5 nM; under setting [2], 52.9 nM.
“CUGGGCCAGGAGAAGGGCUAGAGUGUGAUAUAUUUGCCCGCGAGCACAUGAGGAUCACCCAUGUAGCAGGAUAUCCAAGCCGGU”: the “apparent Kd” value is 8.38 nM under setting [3] and 15.8 nM under setting [4].
Turning to “GUAGCUAUCGCAGGAUAUCCUCAGGCGAAAGCCACAUGAGGAUCACCCAUGUAAAUAAAGUAUUUGGAGAAGGGCGAUAGCUAC”, the “apparent Kd” value is, setting by setting: under setting [1], 710 nM; under setting [2], 36.1 nM.
As for “UAAUAUUUAUGAUAUUAUUACAUUAGAAGGCUAGACAUGUGGAUACAUGAGGAUCACCCAUGUAUAGAGGAUAUAGACAUAUAG”, the “apparent Kd” value runs as follows: under setting [3], 25.8 nM; under setting [4], 42.6 nM.
In the case of “ACAUACUCUCGAGGAUAUCGUAUAAUUAUUAAACGAGAAGGCGAUUGUUUAUUUCUAAUACACGACAUGAGGAUCACCCAUGUA”, the “apparent Kd” value came to 27.1 nM under setting [1] and 25.4 nM under setting [2].
As to “CCUCUACAUGAGGAUCACCCAUGUGAGGAUAUAUGCCCAUUACGCCAAGGGCGUGAUGAUAGAAGGCACAGGGU”, the “apparent Kd” value was 22.4 nM under setting [3] and 71.1 nM under setting [4].
In the same order, the values of “CUCAUGUGAGGAUAUGUGAUCAACCUUCUAUAUAGAUGAUUACAGAAGGCACAUGAGGAUCACCCAUGUAGAUC” are 23.4 nM and 18.3 nM.
Turning to “ACAUCUAGAGGAUAUACAUGAGUGAUACACGUAUUUCCACUACAUGAGGAUCACCCAUGUAGAAGGCUAGAUGA”, the “apparent Kd” value runs as follows: under setting [3], 50 nM; under setting [4], 16.9 nM.
For “CUGCCGUAGGAGAAGGACGGCGGGUUAUUUUUGUACAUGAGGAUCACCCAUGUAGGAUAUCCUACGUCAGGCGACCUACUACAG”, the “apparent Kd” value is 33 nM under setting [3] and 34.5 nM under setting [4].
In the case of “AAAAAAUGAGGAUAUACAUGAAAAAAAAAAAAAAAAAAAAAACAUGAGGAUCACCCAUGUAGAAGGCGUAAAAA”, the “apparent Kd” value is, setting by setting: under setting [3], 51.2 nM; under setting [4], 41.4 nM.
In the same order, the values of “UUAUACGUUGAGGAUAUGCGACUUUUUUUAGUUGUAGAAGGCGAUACAUGAGGAUCACCCAUGUUUAUGGGCAU” are 166 nM and 218 nM.
Consider “CUCUUACAUGAGGAUCACCCAUGUGAGGAUAUAGCGGCCUGAUGAGGGAUCAACAUCGCUAGAAGGUACUUGGG”, for which the “apparent Kd” value was determined as 101 nM under setting [3] and 106 nM under setting [4].
Consider “GAAGCAGAUCAGAAGGACAACGUAGUUUCUGGCUUGGUGGCCCUCGUUUGUAGGAUAUGAUCUAACAUGAGGAUCACCCAUGUG”, for which the “apparent Kd” value under setting [1] turned out to be 53.2 nM and the “apparent Kd” value under setting [2] turned out to be 11.7 nM.
On to “GGUCCACAUGAGGAUCACCCAUGUUAGGAUAUCUCGUCCGAGCAGUUAUGGGCCGGGCAGAGAAGGAAUGUGAA”, for which the “apparent Kd” value reads like this: under setting [3], 30.3 nM; under setting [4], 26.6 nM.
In the same order, the values of “UUCAGCUCGUCAGGAUAUACGUCACUGCUUCGGCAGUGUGGUAAGAUCACAUGAGGAUCACCCAUGUAGAAGGGACGAGCUGAA” are 12.5 nM and 254 nM.
“UGUCGGAGCAGAGGAUAUUACAUGAGGAUCACCCAUGUAUGAACCAAUAGCUGGAAUCAGCAAUGUAAGAAGGCUGCUCCGACA”: the “apparent Kd” value runs as follows: under setting [3], 17.5 nM; under setting [4], 167 nM.
As to “UGUUGUAUUACAGGAUAUCUAGGAUUUUUAUUUAGAGAAGGGUAUUCACAUGAGGAUCACCCAUGUAUAUACGAGGAAGUUGUG”, the “apparent Kd” value is, setting by setting: under setting [1], 40.2 nM; under setting [2], 41.3 nM.
As to “AAAUAAACUACCAAGAUAUCCUCACAUGAGGAUCACCCAUGUCAGGAUAUUUGUCCUAAAAGGACAGAGAAGGGACGUGGUAGA”, the “apparent Kd” value under setting [3] was found to be 6.24 nM and the “apparent Kd” value under setting [4] was 14.8 nM.
For the sequence “GCCAUCGCAUGAGGAUAUGCUCCGGUUUCCGGAGCAGAAGGCAUGUCAUAAAACAUGAGGAUCACCCAUGUAGUUAAGAUGGCA”, the “apparent Kd” value amounted to 8.86 nM under setting [1] and 5.18 nM under setting [2].
As to “AAGAAGUGAGGAUAUACAUGAGGAUCACCCAUGUAAAGAAGAAGAGGAGAGAAUAAAGGUAGAAGGCACAAGAA”, the “apparent Kd” value was 45.8 nM under setting [3] and 46 nM under setting [4].

In general, apparent Kd refers to a dissociation constant that holds for the conditions of the assay.
